Assay results as given in ChEMBL document CHEMBL5329178, “Synthesis and antibacterial activity of 2-benzylidene-3-oxobutanamide derivatives against resistant pathogens” (RSC Med Chem, 2023).
Activity calls are given as the source filed them. No cut-off for these calls is given here.

Columns and labels:
Staphylococcus aureus [1] = assay: Antibacterial activity against Staphylococcus aureus assessed as growth inhibition at 32 ug/mL by whole cell growth inhibition assay relative to control; assay type: functional; conditions: read-out: GI
Procedure, shortened: (§1)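 Primary single-concentration screen at 32 µg/mL, final DMSO ≤1%, duplicate on different plates. Mid-log cultures in cation-adjusted Mueller Hinton broth at 5×10^5 CFU/mL; 37 °C, 18 h, no shaking. OD600 read; % growth inhibition relative to media-only and untreated-bacteria controls on the same plate. Strains: E. coli ATCC 25922, A. baumannii ATCC 19606, S. aureus ATCC 43300 (MRSA).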

Acinetobacter baumannii [2] = assay: Antibacterial activity against Acinetobacter baumannii assessed as growth inhibition at 32 ug/mL by whole cell growth inhibition assay relative to control; assay type: functional; conditions: read-out: GI; procedure, shortened: as §1
[3] = Solubility of the compound in water; assay type: physicochemical; conditions: buffer
Escherichia coli = assay: Antibacterial activity against Escherichia coli assessed as growth inhibition at 32 ug/mL by whole cell growth inhibition assay relative to control; assay type: functional; conditions: read-out: GI; procedure, shortened: as §1
[4] = Octanol/Water partition coefficient, logP of the compound; assay type: physicochemical
Acinetobacter baumannii [5] = assay: Antibacterial activity against Multi drug resistant Acinetobacter baumannii assessed as growth inhibition at 32 ug/mL by HIT assay relative to control; assay type: functional; conditions: read-out: GI
Procedure, shortened: (§2)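 A. baumannii ATCC 19606 and MRSA ATCC 43300 were grown overnight in cation-adjusted Mueller Hinton broth at 37 °C, subcultured to mid-log, and added at 5×10^5 CFU/mL to an 8-point, 2-fold dilution series (32–0.25 µg/mL; ≤0.5% DMSO). After 18 h static at 37 °C, OD600 was read. Percent inhibition was taken against media-only and untreated-bacteria wells, in duplicate. MIC was the lowest concentration giving ≥80% inhibition.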

[6] = Cytotoxicity against human HEK293 cells assessed as cell viability at 64 ug/ml relative to control; assay type: toxicity, cell-based; conditions: at 64 µg/mL, read-out: Activity
[7] = Hemolytic activity in RBC (unknown origin) assessed as cell viability at 64 ug/ml relative to control; assay type: toxicity, cell-based, Erythrocyte; conditions: red blood cells (erythrocytes), at 64 µg/mL, read-out: Activity
Acinetobacter baumannii [8] = assay: Bactericidal activity against Acinetobacter baumannii assessed as log reduction in bacterial count measured after 24 hrs by time kill assay; assay type: functional
Procedure, shortened: (§3)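 Time-kill assay in cation-adjusted MHB. Overnight cultures (S. aureus MRSA ATCC 700698; A. baumannii ATCC 19606) diluted 1:10,000, grown 2 h at 37 °C, 220 rpm to early exponential phase. […] Aliquots taken at intervals, tenfold serially diluted, plated on MHA overnight at 37 °C for CFU counts.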

Staphylococcus aureus [9] = assay: Antibacterial activity against methicillin resistant Staphylococcus aureus assessed as growth inhibition; assay type: functional, organism-based; procedure, shortened: as §2
Acinetobacter baumannii [10] = assay: Antibacterial activity against susceptible Acinetobacter baumannii; assay type: functional
Staphylococcus aureus [11] = assay: Bacteriostatic activity against Staphylococcus aureus ATCC 700698 assessed as log reduction in colony forming unit measured per ml after 24 hrs by time kill assay; assay type: functional; procedure, shortened: as §3
Staphylococcus aureus [12] = assay: Bacteriostatic activity against methicillin resistant Staphylococcus aureus assessed as log reduction in colony forming unit measured after 24 hrs by time kill assay; assay type: functional
Procedure, shortened: (§4)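 MRSA ATCC 700698 and A. baumannii ATCC 19606 overnight cultures were diluted 1:10,000 in MHB and grown 2 h at 37 °C and 220 rpm to early exponential phase. […] At intervals, aliquots were tenfold serially diluted, plated on MHA and incubated overnight at 37 °C for CFU counts.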

Acinetobacter baumannii [13] = assay: Antibacterial activity against Multi drug resistant Acinetobacter baumannii assessed as growth inhibition at 16 ug/mL by HIT assay relative to control; assay type: functional; conditions: read-out: GI; procedure, shortened: as §2
Acinetobacter baumannii [14] = assay: Bactericidal activity against multi-drug resistant Acinetobacter baumannii assessed as log reduction in colony forming unit measured after 24 hrs by time kill assay; assay type: functional; procedure, shortened: as §4
Staphylococcus aureus [15] = assay: Antibacterial activity against methicillin resistant Staphylococcus aureus assessed as growth inhibition at 2 ug/mL by HIT assay relative to control; assay type: functional; conditions: read-out: GI; procedure, shortened: as §2
Staphylococcus aureus [16] = assay: Antibacterial activity against methicillin resistant Staphylococcus aureus assessed as growth inhibition at 16 ug/mL by HIT assay relative to control; assay type: functional; conditions: read-out: GI; procedure, shortened: as §2
Staphylococcus aureus [17] = assay: Antibacterial activity against methicillin resistant Staphylococcus aureus assessed as growth inhibition at 32 ug/mL by HIT assay relative to control; assay type: functional; conditions: read-out: GI; procedure, shortened: as §2

Compound	inhibition of growth at 32 µg/mL (Staphylococcus aureus [1]) [%]	inhibition of growth at 32 µg/mL (Acinetobacter baumannii [2]) [%]	solubility [3]	inhibition of growth at 32 µg/mL (Escherichia coli) [%]	logP [4]	other results
CC(=O)/C(=C/c1ccccc1F)C(N)=O	43.8	58.2	Soluble	59.7	1.66	
CC(=O)/C(=C/c1ccccc1C#N)C(N)=O	14.4	70.8	Soluble	52.1	1.09	inhibition of growth at 32 µg/mL (Acinetobacter baumannii [5]): 50.5%; viability at 64 ug/ml [6]: 97.6%; viability at 64 ug/ml [7]: 92.2%; log(activity) (Acinetobacter baumannii [8]): >3
CC(=O)/C(=C/c1ccccc1Cl)C(N)=O	98.1	58.8	Soluble	66.8	1.38	
CC(=O)/C(=C/c1ccc(O)cc1)C(N)=O			Soluble		0.94	
CC(=O)/C(=C/c1cccc(F)c1)C(N)=O			Soluble		1.49	
CC(=O)/C(=C/c1ccc(C#N)cc1)C(N)=O			Soluble		1.13	
COc1cc(/C=C/C(=O)CC(=O)/C=C/c2ccc(O)c(OC)c2)ccc1O [CURCUMIN]			Soluble		3.03	
CC(=O)/C(=C/c1ccc2c(c1)OCO2)C(N)=O			Soluble		1.23	
CN[C@H](CC(C)C)C(=O)N[C@H]1C(=O)N[C@@H](CC(N)=O)C(=O)N[C@H]2C(=O)N[C@H]3C(=O)N[C@H](C(=O)N[C@H](C(=O)O)c4cc(O)cc(O)c4-c4cc3ccc4O)[C@H](O)c3ccc(c(Cl)c3)Oc3cc2cc(c3O[C@@H]2O[C@H](CO)[C@@H](O)[C@H](O)[C@H]2O[C@H]2C[C@](C)(N)[C@H](O)[C@H](C)O2)Oc2ccc(cc2Cl)[C@H]1O.Cl [VANCOMYCIN HYDROCHLORIDE]						growth inhibition (GI) (Staphylococcus aureus [9]): inactive; MIC (Acinetobacter baumannii [10]): 0.25 µg/mL
CCc1ccc(/C=C(/C(C)=O)C(N)=O)cc1			Soluble		1.99	
CC(=O)/C(=C/c1ccccc1[N+](=O)[O-])C(N)=O			Soluble		1.09	
CC(=O)/C(=C/c1cccc([N+](=O)[O-])c1)C(N)=O	83.7	98	Soluble	51.1	1.15	viability at 64 ug/ml [6]: 93.8%; Activity (Staphylococcus aureus [11]): 2 log10CFU/ml; Activity (Staphylococcus aureus [12]): >3 log10CFU; inhibition of growth at 16 µg/mL (Acinetobacter baumannii [13]): 98.2%; Activity (Acinetobacter baumannii [14]): >3 log10CFU; viability at 64 ug/ml [7]: 96.4%; inhibition of growth at 2 µg/mL (Staphylococcus aureus [15]): 99.4%
CCc1ccc(/C=C(/C(C)=O)C(N)=O)cc1[N+](=O)[O-]	82.7	27.7	Soluble	25.5	1.31	inhibition of growth at 16 µg/mL (Staphylococcus aureus [16]): 99.2%; viability at 64 ug/ml [6]: 88.9%; viability at 64 ug/ml [7]: 94.5%
O=C(/C=C/c1ccccc1)c1ccccc1 [CHALCONE]			Soluble		3.29	
CC(=O)/C(=C/c1ccc(Br)cc1)C(N)=O	83.7	53	Soluble	51.8	1.62	viability at 64 ug/ml [6]: 94.8%; inhibition of growth at 32 µg/mL (Staphylococcus aureus [17]): 94.2%; Activity (Staphylococcus aureus [11]): 2 log10CFU/ml; viability at 64 ug/ml [7]: 98.9%
CC(=O)/C(=C/c1ccc(OCc2ccccc2)cc1)C(N)=O			Soluble		2.72	
COc1cccc(/C=C(/C(C)=O)C(N)=O)c1OC			Soluble		1.3	
CC(=O)/C(=C/c1ccc([N+](=O)[O-])cc1)C(N)=O	98.2	30.5	Soluble	68.1	1.13	viability at 64 ug/ml [6]: 90.6%; Activity (Staphylococcus aureus [11]): 2 log10CFU/ml; viability at 64 ug/ml [7]: 95.1%; inhibition of growth at 2 µg/mL (Staphylococcus aureus [15]): 98.7%
CC(=O)/C(=C/c1cccc(C#N)c1)C(N)=O			Soluble		1.15	
CC(=O)/C(=C/c1ccccc1)C(N)=O			Soluble		1.6	
CC(=O)/C(=C/c1cccc(Br)c1)C(N)=O			Soluble		1.73	
CC(=O)/C(=C/c1ccc(C)cc1)C(N)=O			Soluble		1.68	
COc1cc(/C=C(/C(C)=O)C(N)=O)cc(OC)c1OC			Soluble		1.41	
CC(=O)/C(=C/c1ccc(Cl)cc1)C(N)=O	87.5	65.4	Soluble	67.8	1.88	
CC(=O)/C(=C/c1ccccc1Br)C(N)=O	93.8	60	Soluble	51.6	1.62	viability at 64 ug/ml [6]: 90.2%; inhibition of growth at 32 µg/mL (Staphylococcus aureus [17]): 80%; Activity (Staphylococcus aureus [11]): 2 log10CFU/ml; viability at 64 ug/ml [7]: 95.3%
CC(=O)/C(=C/c1ccc(C(F)(F)F)cc1)C(N)=O			Soluble		2.43	
